What all share (format): functional, cell-based
One assay relates to SK-MES-1. Put plainly: Antiproliferative activity against human SK-MES cells after 3 days by SRB assay. The note with it: SK-MES-1, 72 h. The procedure, abridged:
(§1)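 Cells seeded at 5 × 10^4 cells/mL and exposed to a range of concentrations for 3 days. Fixed with 10% TCA, then SRB stain read. Growth expressed as % of solvent-treated control. IC50 obtained by nonlinear regression of percent survival versus concentration.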
Background: The SRB assay estimates cell density from bound dye.

The subject of the next assay is NCI-H1993. Briefly: Antiproliferative activity against human NCI-H1993 cells after 3 days by SRB assay. The note with it: NCI-H1993, 72 h.
The next assay relates to NCI-H292. Put plainly: Antiproliferative activity against human NCI-H292 cells after 3 days by SRB assay. The note with it: NCI-H292, 72 h.
The test system of the next assay is A549. Put plainly: Antiproliferative activity against human A549 cells after 3 days by SRB assay. The note with it: A549, 72 h. The procedure, abridged:
as §1

Another assay concerns NCI-H358. Briefly: Antiproliferative activity against human NCI-H358 cells after 3 days by SRB assay. The note with it: NCI-H358, 72 h. The procedure, abridged:
as §1

The nature of assay [1]: Antiproliferative activity against human H1299 cells after 3 days by SRB assay. The note with it: NCI-H1299, 72 h. The method in brief: as §1

For orientation: IC50 means the point on the concentration scale where inhibition reaches its midpoint. `Cc1c2ccncc2c(C)c2c1[nH]c1ccccc12` [ELLIPTECINE]: the IC50 in the assay with SK-MES-1 was 200 nM; with NCI-H1993, 200 nM; in the assay on NCI-H292, 1000 nM; with A549, 1100 nM; in the assay with NCI-H358, 800 nM; in assay [1], 600 nM.
